# Assay results from ChEMBL document CHEMBL1250424, “Design, synthesis and evaluation of 2-amino-4-m-bromoanilino-6-arylmethyl-7H-pyrrolo[2,3-d]pyrimidines as tyrosine kinase inhibitors and antiangiogenic agents” (Bioorg Med Chem, 2010).
# pIC50: −log10 of the molar value.
# How the values were obtained:
# [1] = target: Vascular endothelial growth factor receptor 2 (Homo sapiens, UniProt P35968); assay: Inhibition of VEGFR2 expressed in human A431 cells; type: cell-based, A-431
# [2] = Antiangiogenic activity in fertilized chicken egg by CAM assay; type: functional, Gallus gallus
# [3] = target: Epidermal growth factor receptor (Homo sapiens, UniProt P00533); assay: Inhibition of EGFR expressed in human A431 cells; type: cell-based, A-431
# Epidermal growth factor receptor, sequence (P00533 whole entry): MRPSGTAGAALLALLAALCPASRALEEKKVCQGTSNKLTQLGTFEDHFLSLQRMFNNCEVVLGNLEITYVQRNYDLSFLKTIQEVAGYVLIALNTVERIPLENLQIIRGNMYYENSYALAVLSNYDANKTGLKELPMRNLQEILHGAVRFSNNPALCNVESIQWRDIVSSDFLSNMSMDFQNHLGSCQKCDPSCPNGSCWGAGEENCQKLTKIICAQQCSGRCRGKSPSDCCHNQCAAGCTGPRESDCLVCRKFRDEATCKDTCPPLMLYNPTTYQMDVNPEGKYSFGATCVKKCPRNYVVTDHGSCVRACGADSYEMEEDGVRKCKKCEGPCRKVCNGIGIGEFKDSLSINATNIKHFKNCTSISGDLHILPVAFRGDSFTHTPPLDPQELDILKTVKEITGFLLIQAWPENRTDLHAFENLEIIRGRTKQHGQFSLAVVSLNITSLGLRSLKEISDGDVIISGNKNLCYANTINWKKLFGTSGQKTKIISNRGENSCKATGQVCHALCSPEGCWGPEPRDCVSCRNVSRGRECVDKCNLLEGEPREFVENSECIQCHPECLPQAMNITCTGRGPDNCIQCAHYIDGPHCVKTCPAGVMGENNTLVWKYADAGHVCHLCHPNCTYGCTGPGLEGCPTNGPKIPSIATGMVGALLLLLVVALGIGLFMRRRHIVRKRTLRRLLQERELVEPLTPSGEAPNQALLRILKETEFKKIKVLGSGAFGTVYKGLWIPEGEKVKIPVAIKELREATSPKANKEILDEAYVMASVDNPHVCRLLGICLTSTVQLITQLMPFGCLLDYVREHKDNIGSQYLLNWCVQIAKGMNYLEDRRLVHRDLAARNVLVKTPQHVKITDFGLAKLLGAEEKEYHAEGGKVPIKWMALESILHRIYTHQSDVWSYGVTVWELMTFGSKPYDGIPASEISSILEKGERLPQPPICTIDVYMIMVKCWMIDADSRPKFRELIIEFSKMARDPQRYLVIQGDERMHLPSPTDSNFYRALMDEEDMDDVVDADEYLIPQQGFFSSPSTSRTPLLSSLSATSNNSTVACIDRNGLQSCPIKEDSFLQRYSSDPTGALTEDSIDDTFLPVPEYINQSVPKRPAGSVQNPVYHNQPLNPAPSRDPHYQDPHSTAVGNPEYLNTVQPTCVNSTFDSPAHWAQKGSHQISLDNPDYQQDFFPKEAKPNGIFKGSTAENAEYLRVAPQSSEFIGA
# [4] = target: Platelet-derived growth factor receptor beta (Homo sapiens, UniProt P09619); assay: Inhibition of PDGFRbeta expressed in human A431 cells; type: cell-based, A-431
# Platelet-derived growth factor receptor beta, sequence (P09619 whole entry): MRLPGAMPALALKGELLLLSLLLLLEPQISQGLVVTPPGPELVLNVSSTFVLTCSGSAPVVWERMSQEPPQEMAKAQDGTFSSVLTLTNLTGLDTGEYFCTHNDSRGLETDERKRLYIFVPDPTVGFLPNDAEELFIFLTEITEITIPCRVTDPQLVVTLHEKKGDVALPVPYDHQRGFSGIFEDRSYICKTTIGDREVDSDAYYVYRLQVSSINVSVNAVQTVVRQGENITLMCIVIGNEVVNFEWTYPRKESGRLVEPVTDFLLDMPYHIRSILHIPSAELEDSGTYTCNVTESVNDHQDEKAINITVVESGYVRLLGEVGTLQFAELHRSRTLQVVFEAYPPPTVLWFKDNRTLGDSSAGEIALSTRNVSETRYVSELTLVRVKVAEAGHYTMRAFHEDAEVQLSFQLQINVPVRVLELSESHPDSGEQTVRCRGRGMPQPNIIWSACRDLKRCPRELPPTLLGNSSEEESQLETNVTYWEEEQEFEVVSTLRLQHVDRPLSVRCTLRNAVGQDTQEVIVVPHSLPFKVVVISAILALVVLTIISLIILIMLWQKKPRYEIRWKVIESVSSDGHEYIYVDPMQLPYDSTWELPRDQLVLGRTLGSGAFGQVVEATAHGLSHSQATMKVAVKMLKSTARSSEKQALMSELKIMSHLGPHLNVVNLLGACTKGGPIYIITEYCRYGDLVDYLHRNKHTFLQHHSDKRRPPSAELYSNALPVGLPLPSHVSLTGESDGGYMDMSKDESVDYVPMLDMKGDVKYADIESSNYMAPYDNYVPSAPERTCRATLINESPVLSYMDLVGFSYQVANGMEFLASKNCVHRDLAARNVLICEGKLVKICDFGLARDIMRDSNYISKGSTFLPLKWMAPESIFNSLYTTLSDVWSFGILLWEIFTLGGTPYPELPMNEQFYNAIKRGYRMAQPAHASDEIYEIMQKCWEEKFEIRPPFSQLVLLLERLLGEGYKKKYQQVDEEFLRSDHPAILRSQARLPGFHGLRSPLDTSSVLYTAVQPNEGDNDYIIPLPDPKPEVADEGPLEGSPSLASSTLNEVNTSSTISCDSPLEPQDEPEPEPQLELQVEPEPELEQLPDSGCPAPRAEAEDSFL
# A-431 = assay: Cytotoxicity against human A431 cells; type: functional, cell-based
# In short: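 Growth inhibition of A431 cells, which over-express EGFR, measured in culture. Cisplatin was run in each evaluation as the reference standard. Each assay was performed 2-3 times, with 4-5 replicates per assay.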
# Vascular endothelial growth factor receptor 2, sequence (P35968 whole entry): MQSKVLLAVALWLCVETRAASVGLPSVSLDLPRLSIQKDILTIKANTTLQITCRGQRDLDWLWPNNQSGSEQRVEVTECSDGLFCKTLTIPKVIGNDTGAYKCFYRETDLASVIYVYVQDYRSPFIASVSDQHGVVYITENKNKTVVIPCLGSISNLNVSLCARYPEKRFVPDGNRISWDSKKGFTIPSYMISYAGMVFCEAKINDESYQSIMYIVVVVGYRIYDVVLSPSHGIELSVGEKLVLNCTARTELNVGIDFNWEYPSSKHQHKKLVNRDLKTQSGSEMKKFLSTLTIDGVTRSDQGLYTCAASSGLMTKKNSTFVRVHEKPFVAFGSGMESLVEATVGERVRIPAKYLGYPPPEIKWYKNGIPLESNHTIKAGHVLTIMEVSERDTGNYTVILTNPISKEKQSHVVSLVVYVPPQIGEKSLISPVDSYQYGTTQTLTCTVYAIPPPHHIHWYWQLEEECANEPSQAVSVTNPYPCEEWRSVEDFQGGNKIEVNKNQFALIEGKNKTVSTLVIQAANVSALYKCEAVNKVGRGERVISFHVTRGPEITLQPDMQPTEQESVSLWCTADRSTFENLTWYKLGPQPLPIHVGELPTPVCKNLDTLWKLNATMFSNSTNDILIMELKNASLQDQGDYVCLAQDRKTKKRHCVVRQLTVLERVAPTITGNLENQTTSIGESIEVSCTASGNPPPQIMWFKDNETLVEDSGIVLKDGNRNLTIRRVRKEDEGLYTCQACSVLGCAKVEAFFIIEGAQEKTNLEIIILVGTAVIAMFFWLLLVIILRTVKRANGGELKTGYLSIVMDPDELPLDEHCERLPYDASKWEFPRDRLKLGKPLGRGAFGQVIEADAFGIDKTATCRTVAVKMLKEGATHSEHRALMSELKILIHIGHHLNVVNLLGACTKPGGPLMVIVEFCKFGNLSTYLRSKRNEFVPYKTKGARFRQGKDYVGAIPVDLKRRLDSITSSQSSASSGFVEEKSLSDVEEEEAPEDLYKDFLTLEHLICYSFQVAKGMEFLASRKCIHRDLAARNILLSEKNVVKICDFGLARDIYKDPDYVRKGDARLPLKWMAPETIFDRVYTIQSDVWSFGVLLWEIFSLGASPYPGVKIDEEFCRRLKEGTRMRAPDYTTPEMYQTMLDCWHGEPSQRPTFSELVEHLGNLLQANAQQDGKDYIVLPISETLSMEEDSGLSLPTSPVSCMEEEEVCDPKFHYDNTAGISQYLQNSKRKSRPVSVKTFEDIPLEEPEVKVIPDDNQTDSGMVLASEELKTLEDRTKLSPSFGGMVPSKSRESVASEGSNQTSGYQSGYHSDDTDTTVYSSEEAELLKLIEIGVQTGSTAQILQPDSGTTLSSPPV
pIC50 [1],pIC50 [2],pIC50 [3],pIC50 [4],SMILES,pIC50 (A-431)
< 3.70,5.21,< 3.70,5.55,Cn1c(Cc2ccccc2)cc2c(Nc3cccc(Br)c3)nc(N)nc21,4.55
3.93,5.52,4.89,< 3.30,Cc1ccccc1Cc1cc2c(Nc3cccc(Br)c3)nc(N)nc2n1C,3.69
< 3.70,5.80,5.92,< 3.30,Cc1ccccc1Cc1cc2c(N(C)c3cccc(Br)c3)nc(N)nc2n1C,3.65

# Second part, the compound before the results:
SMILES,pIC50 [1],pIC50 [2],pIC50 [3],pIC50 [4],pIC50 (A-431)
Cc1ccccc1Cc1cc2c(Nc3cccc(Br)c3)nc(N)nc2[nH]1,6.60,–,–,–,–
COc1ccc(OC)c(Cc2cc3c(Nc4cccc(Br)c4)nc(N)nc3[nH]2)c1,6.21,5.88,–,–,–
CN(c1cccc(Br)c1)c1nc(N)nc2[nH]c(Cc3ccccc3)cc12,4.05,5.81,4.27,< 3.30,4.34
CN(c1cccc(Br)c1)c1nc(N)nc2c1cc(Cc1ccccc1)n2C,< 3.70,5.59,3.60,4.14,4.29
Cc1ccccc1Cc1cc2c(N(C)c3cccc(Br)c3)nc(N)nc2[nH]1,< 3.70,6.03,4.51,4.46,< 3.30
COc1ccc(OC)c(Cc2cc3c(N(C)c4cccc(Br)c4)nc(N)nc3[nH]2)c1,< 3.70,6.08,3.84,5.89,3.70
COc1ccc(OC)c(Cc2cc3c(Nc4cccc(Br)c4)nc(N)nc3n2C)c1,< 3.70,5.48,< 3.70,3.46,4.45
COc1ccc(OC)c(Cc2cc3c(N(C)c4cccc(Br)c4)nc(N)nc3n2C)c1,< 3.70,5.69,6.30,< 3.30,4.03
